In ChEMBL document CHEMBL1129783, “Synthesis and modeling studies with monocyclic analogues of mycophenolic acid” (J Med Chem, 1996):

Tests used:
L1210 [1] = test: Inhibitory activity of compound against L1210 leukemia cells in tissue culture; format: functional, cell-based; conditions: Mus musculus
In short: (§1)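 L1210 leukemia cells in tissue culture were exposed for 48 h to compounds dissolved in DMSO, at up to 100 μM (highest concentration tested). Read-out was growth inhibition, reported as IC50 or as percent inhibition at 100 μM.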

A121 = test: Inhibitory activity of compound against human A121 ovarian cell line.; format: functional, cell-based
HT-29 [2] = test: Inhibitory activity of compound against HT-29 human colon adenocarcinoma cell line; […]; format: functional, cell-based
MCF7 = test: Inhibitory activity of compound against human MCF-7 breast adenocarcinoma cell line.; format: functional, cell-based
A549 = test: Inhibitory activity of compound against human A549 lung carcinoma cell line.; format: functional, cell-based
L1210 [3] = test: Inhibitory activity of compound against L1210 leukemia cells in tissue culture at 100 uM; format: functional; conditions: Mus musculus; in short: as §1
HT-29 [4] = test: Inhibitory activity of compound against HT-29 human colon adenocarcinoma cell line; format: functional, cell-based

IC50 (L1210 [1]) [µM] | IC50 (HT-29 [2]) | Compound | other results
> 100 |  | COc1c(C)cc(C(N)=O)c(O)c1C/C=C(\C)CCC(=O)O | 
> 100 | Not Active | COc1ccc(C(C)=O)c(O)c1C/C=C(\C)CCC(=O)O | IC50 (A121): > 32.5 µM; IC50 (MCF7): > 32.5 µM; IC50 (A549): > 32.5 µM
> 100 | Not Active | COc1ccc(C(N)=O)c(O)c1C/C=C(\C)CCC(=O)O | 
> 100 |  | COC(=O)c1cc(C)c(OC)c(C/C=C(\C)CCC(=O)O)c1O | 
> 100 | Not Active | COC(=O)c1ccc(OC)c(C/C=C(\C)CCC(=O)O)c1O | 
> 100 |  | COc1c(C)cc(C(C)=O)c(O)c1C/C=C(\C)CCC(=O)O | 
 |  | COc1c(Cl)cc(C(C)=O)c(O)c1C/C=C(\C)CCC(=O)O | inhibition at 100 µM (L1210 [3]): 21%
> 100 |  | COc1c(Cl)cc(C(N)=O)c(O)c1C/C=C(\C)CCC(=O)O | 
< 0.2 |  | COc1c(C)c2c(c(O)c1C/C=C(\C)CCC(=O)O)C(=O)OC2 [MYCOPHENOLIC ACID] | IC50 (HT-29 [4]): 0.4 µM

Compound | IC50 (L1210 [1]) [µM] | IC50 (HT-29 [2]) | other results
COC(=O)c1cc(Cl)c(OC)c(C/C=C(\C)CCC(=O)O)c1O | 61 |  | 
